ALR H2O2 inh: blocks human ALR sulfhydryl oxidase activity; P55789; purified ALR, DTT oxidation, H2O2 HRP-luminol luminescence; inhibition, % (no concentration beside the values); actives 3.8% (n = 290,000); AID 485317;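 active = mean replicate inhibition above about 79%, with every replicate also reaching it, limit read from the data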
Target sequence (P55789 whole entry, looked up): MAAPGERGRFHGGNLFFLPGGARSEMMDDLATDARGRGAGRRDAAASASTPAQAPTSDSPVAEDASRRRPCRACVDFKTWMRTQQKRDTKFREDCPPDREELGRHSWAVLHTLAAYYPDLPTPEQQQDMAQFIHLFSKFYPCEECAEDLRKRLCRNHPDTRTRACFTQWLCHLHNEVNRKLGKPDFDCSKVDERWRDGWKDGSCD
HSF1 activator: increases HSF-1 driven luciferase reporter signal; NIH3T3-HGL HSF-1 luciferase reporter, MG132, 8 h; 100% = twice DMSO control signal; activation, % at 9 µM; actives 1.7% (n = 300,000);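 active = mean replicate activation of at least 50% with a set share of replicates each reaching 50%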;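 also: 0% = median of the neutral control wells and 100% = twice that signal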
core dimer inh: HCV core protein dimerization inhibition. inhibition, % at 5 µM. TR-FRET GST/Flag-core106 dimerization, 1536-well. actives 0.33% (n = 300,000);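 active = inhibition above the mean of all tested compounds plus 3 SD, set per screening campaign, cut at about 45% in these data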
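Assay system: tagged HCV core106 pair (GST and Flag); medium: KF-containing HEPES buffer, pH 7.45, DTT, CHAPS, BSA; also added: Eu donor and XL665 acceptor anti-tag antibodies; dosing: 5 µM single dose; timing: compound-protein-antibody incubation 4 h at 22.5 °C; signal: TR-FRET 671 and 617 nm emission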
HSF1 inhib: HSF1 inhibition. NIH3T3-HGL HSE-luciferase, MG132-induced, luminescence 8 h; active compounds read low. activity change, negative = inhibition, % at 7.5 µM (by protocol). actives 0.77% (n = 300,000). AID 2098;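 active = more than half of replicate wells show activity change below -50%, luminescence cut by over half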;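 also: luciferase reports HSF-1 transcriptional activity via heat shock element; 0% = median of DMSO wells and -100% = zero luminescence signal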
PHOSPHO1 inh: PHOSPHO1 (human) inhibition; recombinant PHOSPHO1, absorbance phosphatase assay; inhibition, % at 13.3 µM; actives 1.1% (n = 290,000); in the data active = inhibition above about 60%
Target sequence (Q8TCT1 whole entry, looked up): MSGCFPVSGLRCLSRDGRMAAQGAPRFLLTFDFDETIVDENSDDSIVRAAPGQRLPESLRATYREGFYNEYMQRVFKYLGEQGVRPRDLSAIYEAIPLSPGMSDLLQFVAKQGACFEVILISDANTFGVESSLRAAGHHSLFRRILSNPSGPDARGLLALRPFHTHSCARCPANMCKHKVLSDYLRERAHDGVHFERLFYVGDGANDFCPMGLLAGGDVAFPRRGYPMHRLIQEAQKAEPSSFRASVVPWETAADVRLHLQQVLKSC
AI-2 QS mod: modulators of Vibrio harveyi AI-2 quorum sensing system. activity change, % at 7.5 µM. actives 0.4% (n = 300,000). AID 2094. Vibrio harveyi JMH597 AI-2 luminescence/OD600 ratio, 9 h; active compounds read low; strain lacks LuxN and CqsS sensors; 0 = neutral-control median; in the data active = activity change below about -75%, passing the limit was not always enough;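 also: luminescence divided by OD600 gain over 9 h not by final OD600 alone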
Numbers without * were called inactive; ? = inconclusive; · = no result shown. Sampled rows, rich in hits. Any-hit rate of the full collection: about 6.8%.

SMILES | ALR H2O2 inh | HSF1 activator | core dimer inh | HSF1 inhib | PHOSPHO1 inh | AI-2 QS mod
CCCCCCC(=O)Nc1nc(C)c(-c2csc(Nc3ccc(Cl)cc3)n2)s1 | -1 | -7 | 1 | 2 | 72* | 20
CN(C)C(=O)C(OC(=O)c1ccc2ccccc2n1)c1ccccc1 (configuration not stated) | 0 | 1 | -4 | -7 | 11 | 19
COc1ccc(CN(C)S(=O)(=O)c2nnc(NC(=O)c3cccc(OC)c3)s2)cc1 | 2 | 12 | 8 | -5 | 12 | 2
O=C(O)CC/C(=N\Nc1ccc([N+](=O)[O-])cc1)c1ccccc1 | 98* | -4 | 6 | 3 | 12 | -26
COc1ccccc1N1CC(C)(C)C(=O)N(C(=O)c2c(F)cccc2Cl)C1=S | -5 | -6 | 2 | 1 | 7 | 12
CC(C)CN1C(=O)C(=Nc2cccnc2)c2ccccc21 | 2 | -9 | 4 | 3 | 32 | -3
O=c1[nH]c(CSc2ccccn2)nc2ccccc12 | -1 | 75* | 6 | 34 | 3 | 9
CC(=O)NCCC(=O)Nc1nc(-c2cccs2)c(-c2cccs2)s1 | 9 | 182* | 8 | 133 | -6 | 26
Cc1cc(N/N=C/c2ccc(O)cc2O)c2ccccc2n1 | 97* | 0 | -6 | -5 | 29 | -2
Nc1ccc(-c2nc3ccc(C(=O)O)cc3s2)cc1 | 99* | -50 | -3 | -41 | -13 | 53
CCOc1ccc2nc(NC(=S)N(C)C)sc2c1 | 26 | 32 | 0 | 13 | 91* | 7
CCCCc1ccc(/C(C)=N/NC(=O)C2CCCC2)cc1 | -14 | 0 | 0 | -5 | 31 | 12
Cc1ccccc1Cc1ccc(Cl)nn1 | -2 | 11 | -2 | 1 | 12 | 12
O=C(CSc1c2c(nc3cc(Cl)ccc13)CCCC2)NCCN1CCOCC1 | 1 | 65* | 4 | 43 | -17 | 30
COc1ccc(N2CCN(C(=O)c3ccc4c(c3)NC(=O)C(CSCc3ccc(C)cc3)N4)CC2)cc1 (configuration not stated) | 11 | -9 | 64* | -5 | 0 | 5
CCCN1C(=O)/C(=C/c2ccc(N3CCOCC3)cc2)NC1=S | 74 | 3 | -15 | -5 | -5 | 14
COC1(c2ccccc2)NC(=S)NN=C1c1ccccc1 (configuration not stated) | 9 | -8 | 4 | 2 | 75* | -7
COc1cc(/C=N/n2c(C3CCCCC3)n[nH]c2=S)cc(Br)c1O | 83* | -11 | -4 | -11 | 0 | 28
Nc1ccc2nc(SCC(=O)N3CCN(c4ccccc4)CC3)sc2c1 | · | 4 | 15 | 4 | -1 | ·
CCC(=O)Nc1c(-c2ccc(Cl)cc2)c(=O)c2ccccc2n1C | -20 | -55 | · | ? | 18 | 29
O=C(NC1CCCC1)C(c1ccncc1)N(Cc1ccco1)C(=O)c1ccc(-c2ccccc2)[nH]1 (configuration not stated) | 5 | 122* | 12 | 114 | -10 | 21
CCN(CC(=O)Nc1ccc(OC)cc1)C(=O)Cc1cccs1 | -23 | 2 | 52* | -4 | · | 6
Cc1ccnn1CC(=O)N/N=C/c1ccc2c(c1)OCO2 | -2 | -5 | -2 | -3 | 5 | 6
Cc1ccc(C(=O)NCC(=O)NCC(=O)OCC(=O)c2ccc(Br)cc2)cc1 | -5 | -14 | -6 | -8 | 14 | 15
CCc1cc2cc3c(cc2nc1SCC(=O)Nc1cc(C)on1)OCO3 | -8 | -10 | 111* | -1 | 2 | 7
SMILES | ALR H2O2 inh | HSF1 activator | core dimer inh | HSF1 inhib | PHOSPHO1 inh | AI-2 QS mod
Nc1nc(SCC(=O)C23CC4CC(CC(C4)C2)C3)n[nH]1 | -11 | 27 | -2 | 1 | 88* | 11
CNC(=O)NC(=O)CN1C(=O)NC2(CCOc3ccccc32)C1=O (configuration not stated) | · | 12 | -1 | -5 | 19 | 8
COc1cc(/C=N/NC(=O)CN2CCCCC2)ccc1OCc1ccc(Br)cc1 | · | 79* | 6 | 46 | -14 | 16
CC(=O)NC(=S)Nc1cccc(S(=O)(=O)NC2=NCCC2)c1 | · | -81 | -4 | -76* | 12 | 7
O=C1CCC([N+](=O)[O-])C(C2CC=CCC2)N1 (configuration not stated) | 2 | 12 | -6 | 2 | · | 40
CCCS(=O)(=O)N1CCCC(C(=O)NCCN(CC)c2ccccc2)C1 (configuration not stated) | 99* | -3 | -4 | 3 | 44 | 13
O=C(Nc1ccccc1C(=O)NCCCN1CCOCC1)c1ccc(Cl)cc1 | -9 | 2 | -14 | -5 | 23 | 23
Cc1ccc(CN(Cc2ccco2)S(=O)(=O)c2ccc(S(=O)(=O)NCC3CCCO3)cc2)cc1 (configuration not stated) | -3 | 26 | 12 | 6 | 6 | 18
O=c1nccc(Nc2ccccc2)[nH]1 | -11 | 11 | -1 | 1 | 34 | 9
CC(C)/C=C/C(=O)N1CCC(N2CCC(C(=O)NCc3ccccn3)CC2)CC1 | -14 | 4 | -12 | -4 | 70* | 3
CC(C)(C)c1ccc(C(=O)NC(=S)Nc2sc3c(c2C#N)CCC3)cc1 | · | -37 | -9 | -43 | -29 | 32
CCc1ccc(-c2nc(CN3CCC(C(=O)NCc4ccccc4OC)CC3)c(C)o2)cc1 | -9 | 3 | 0 | 0 | 77* | 11
COc1ccc(CCNC(=O)c2cccc([N+](=O)[O-])c2)cc1OC | -32 | -88 | -1 | -87* | · | 22
COc1ccc(-c2ncccc2OC(=O)C23CC4CC(CC(C4)C2)C3)cc1 | 40 | 18 | 3 | 0 | 6 | 34
O=S(=O)(NN1CCOCC1)c1cc(Cl)cc(Cl)c1O | 40 | -14 | 7 | -6 | 36 | 11
Cc1c(NC(=O)COC(=O)c2cc(-c3ccc(-c4ccccc4)cc3)nc3ccccc23)c(=O)n(-c2ccccc2)n1C | 0 | ? | 49* | 31 | -2 | 9
CS(=O)(=O)c1ccc(-c2sc3ccccc3c2C(=O)N2CCN(c3ccc(F)cc3)CC2)cc1 | -1 | · | · | · | · | ·
O=C(c1ncn(Cc2ccccc2)c1C(=O)N1CCc2ccccc2C1)N1CCc2ccccc2C1 | 0 | · | · | · | · | ·
C/C(Cn1nc([N+](=O)[O-])cc1C)=N\NC(=O)COc1ccc(Cl)cc1Cl | 2 | 24 | -9 | -1 | 17 | 0
COC(=O)c1[nH]c2ccccc2c1NC(=O)C(C)N1CCN(C(=O)c2ccco2)CC1 (configuration not stated) | 2 | -14 | 0 | -5 | 72* | 36
O=C(NCC(=O)N1CCN(c2ccccc2)CC1)c1ccccc1 | 30 | 15 | 5 | 1 | 37 | 24
O=C(CSc1ccc2ccccc2n1)Nc1ccc(N2CCOCC2)cc1 | 2 | 21 | 4 | 1 | 40 | 19

Screens as filed in PubChem BioAssay.
